ChEMBL document CHEMBL3271979, “Inhibition of solid tumors by nitrosoureas. 1. Lewis lung carcinoma” (1977)
Active and inactive are the calls of the source. The calls are words filed in the database; no cut-off is given here.

Assays:
[1] = system: Mus musculus; assay: Antitumor activity against mouse advanced Lewis lung carcinoma allografted in ip dosed BDF1 mouse assessed as complete regression of established tumor administered as single dose on day 6 or 7 post-tumor implantation; type: functional, organism-based
Outline: (§1)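 BDF1 mice (C57Blk/6 × DBA/2) implanted sc by trocar with Lewis lung tumor fragments of about 40 mg, taken only from bacteriologically sterile donor tumors. Mice bearing tumors of about 400 mg (day 6-7) were selected. Each received a single ip dose on day 7, at or below the LD10 in normal mice. Groups were of 10 mice. Tumor weight was taken from calipers as w = ab²/2, measured at least twice weekly. Matched non-tumor mice served as toxicity controls.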

[2] = Antitumor activity against mouse advanced Lewis lung carcinoma allografted in ip dosed BDF1 mouse assessed as increase in host lifespan administered as single dose on day 6 or 7 post-tumor implantation; type: functional
Outline: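 Advanced Lewis lung model: about 40 mg fragments implanted sc by trocar into BDF1 mice, and mice with tumors of about 400 mg (day 6-7) selected. Tumor weight from calipers, w = ab²/2. Agent given as one ip dose in distilled water or physiological saline. Nontumor-bearing mice received matching doses as toxicity controls.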

[3] = system: Mus musculus; assay: (§2) Antitumor activity against mouse early Lewis lung carcinoma allografted in ip dosed BDF1 mouse assessed as disease cure administered as single dose on 1 or 2 days post-tumor implantation measured for 80 days post-drug treatment; type: functional
Outline: (§3)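 BDF1 mice implanted sc by trocar with ~40 mg Lewis lung fragments from sterile donor tumors. A single ip dose was given on day 1 or 2 after implant, in water or saline vehicle. Cures were scored in animals observed for at least 80 days after treatment. Drug-toxicity controls were matched non-tumor-bearing mice monitored for body weight and deaths.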

[4] = system: Mus musculus; assay: Antitumor activity against mouse early Lewis lung carcinoma allografted in ip dosed BDF1 mouse administered as single dose on 1 or 2 days post-tumor implantation measured for 80 days post-drug treatment; type: functional, organism-based; outline: as §3
[5] = system: L1210; assay: Antitumor activity against mouse L1210 cells allografted in ip dosed mouse assessed as disease cure administered as single dose; type: functional, organism-based
[6] = Antitumor activity against mouse advanced Lewis lung carcinoma allografted in BDF1 mouse assessed as increase in host life span at 45 mg/kg, ip administered as single dose on 7th day post-tumor implantation; type: functional; settings: route intraperitoneal
Outline: (§4)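 BDF1 mice (C57Blk/6 × DBA/2) implanted sc by trocar with about 40 mg Lewis lung tumor fragments from bacteriologically sterile donors. Advanced-disease groups held tumors of about 400 mg by day 6-7, sized by caliper (w = ab²/2). Single ip injection on day 7, in water or saline vehicle, at or below the LD10 in normal mice. Tumors measured at least twice weekly.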

[7] = system: Mus musculus; assay: Antitumor activity against mouse advanced Lewis lung carcinoma allografted in ip dosed BDF1 mouse assessed as disease cure administered as single dose on day 6 or 7 post-tumor implantation; type: functional, organism-based; outline: as §1
[8] = system: Mus musculus; assay: Antitumor activity against mouse advanced Lewis lung carcinoma allografted in BDF1 mouse assessed as disease cure at 32 mg/kg, ip administered as single dose on 7th day post-tumor implantation measured for 80 days post-drug treatment; type: functional, organism-based; design: dose 32 mg/kg; outline: as §1
[9] = system: Mus musculus; assay: Antitumor activity against mouse advanced Lewis lung carcinoma allografted in BDF1 mouse assessed as complete regression of established tumor at 32 mg/kg, ip administered as single dose on 7th day post-tumor implantation; type: functional, organism-based; design: dose 32 mg/kg; outline: as §4
[10] = Antitumor activity against mouse advanced Lewis lung carcinoma allografted in BDF1 mouse assessed as increase in host life span at 32 mg/kg, ip administered as single dose on 7th day post-tumor implantation; type: functional; settings: route intraperitoneal; outline: as §4
[11] = Ratio of ED50 for antitumor activity against mouse L1210 cells allografted in ip dosed mouse to LD10 for mouse
[12] = system: Mus musculus; assay: Antitumor activity against mouse advanced Lewis lung carcinoma allografted in BDF1 mouse assessed as disease cure at 36 mg/kg, ip administered as single dose on 7th day post-tumor implantation measured for 80 days post-drug treatment; type: functional, organism-based; design: dose 36 mg/kg; outline: as §1
[13] = Antitumor activity against mouse advanced Lewis lung carcinoma allografted in BDF1 mouse assessed as increase in host life span at 36 mg/kg, ip administered as single dose on 7th day post-tumor implantation; type: functional; settings: route intraperitoneal; outline: as §4
[14] = system: Mus musculus; assay: Antitumor activity against mouse advanced Lewis lung carcinoma allografted in BDF1 mouse assessed as disease cure at 21 mg/kg, ip administered as single dose on 7th day post-tumor implantation measured for 80 days post-drug treatment; type: functional, organism-based; design: dose 21 mg/kg; outline: as §1
[15] = Antitumor activity against mouse advanced Lewis lung carcinoma allografted in BDF1 mouse assessed as increase in host life span at 21 mg/kg, ip administered as single dose on 7th day post-tumor implantation; type: functional; settings: route intraperitoneal; outline: as §4
[16] = Antitumor activity against mouse early Lewis lung carcinoma allografted in BDF1 mouse assessed as increase in host life span at 38 mg/kg, ip administered as single dose on 1 or 2 days post-tumor implantation; type: functional; settings: route intraperitoneal
Outline: (§5)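 BDF1 mice (C57Blk/6 × DBA/2) implanted sc by trocar with ~40 mg Lewis lung tumor fragments from bacteriologically sterile donor tumors. Single ip dose on day 1 or 2, as a solution or suspension in water (CMC or gum acacia) or saline (HPC or Tween 80). Read-out is […]. Same-dose toxicity controls were run in nontumor-bearing mice.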

[17] = Antitumor activity against mouse early Lewis lung carcinoma allografted in BDF1 mouse assessed as increase in host life span at 26 mg/kg, ip administered as single dose on 1 or 2 days post-tumor implantation; type: functional; settings: route intraperitoneal; outline: as §5
[18] = Antitumor activity against mouse early Lewis lung carcinoma allografted in BDF1 mouse assessed as time delay in tumor growth at 38 mg/kg, ip administered as single dose on 1 or 2 days post-tumor implantation; type: functional; settings: route intraperitoneal
Outline: (§6)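 BDF1 mice (C57Blk/6 × DBA/2) implanted sc by trocar with ~40 mg Lewis lung tumor fragments from bacteriologically sterile donors. A single ip dose was given on day 1 or 2, as a solution or suspension in water or saline with suspending agent, at ≤0.5 ml. Tumors were measured by caliper at least twice weekly, with weight = ab²/2. Delay was taken as the days for the tumor to reach 1 g.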

[19] = Antitumor activity against mouse early Lewis lung carcinoma allografted in BDF1 mouse assessed as time delay in tumor growth at 26 mg/kg, ip administered as single dose on 1 or 2 days post-tumor implantation; type: functional; settings: route intraperitoneal; outline: as §6
[20] = as §2; type: functional; outline: as §3
[21] = Antitumor activity against mouse early Lewis lung carcinoma allografted in BDF1 mouse assessed as increase in host life span at 13 mg/kg, ip administered as single dose on 1 or 2 days post-tumor implantation; type: functional; settings: route intraperitoneal
Outline: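 Early disease: BDF1 mice carrying sc trocar implants of about 40 mg Lewis lung fragments. One ip dose given on day 1 or 2 after implant, in distilled water or saline, at ≤0.5 ml. Endpoints were % increase in life-span of dying animals and delay in days for the primary tumor to reach 1 g. Untreated controls served as reference.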

[22] = Antitumor activity against mouse early Lewis lung carcinoma allografted in BDF1 mouse assessed as increase in host life span at 30 mg/kg, ip administered as single dose on 1 or 2 days post-tumor implantation; type: functional; settings: route intraperitoneal; outline: as §5
[23] = system: Mus musculus; assay: Antitumor activity against mouse advanced Lewis lung carcinoma allografted in BDF1 mouse assessed as disease cure at 30 mg/kg, ip administered as single dose on 7th day post-tumor implantation measured for 80 days post-drug treatment; type: functional, organism-based; design: dose 30 mg/kg; outline: as §1
[24] = Antitumor activity against mouse advanced Lewis lung carcinoma allografted in BDF1 mouse assessed as increase in host life span at 30 mg/kg, ip administered as single dose on 7th day post-tumor implantation; type: functional; settings: route intraperitoneal; outline: as §4
[25] = Antitumor activity against mouse early Lewis lung carcinoma allografted in BDF1 mouse assessed as time delay in tumor growth at 13 mg/kg, ip administered as single dose on 1 or 2 days post-tumor implantation; type: functional; settings: route intraperitoneal
Outline: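 Sc trocar implants of about 40 mg Lewis lung fragments in BDF1 mice. A single ip injection was given on day 1 or 2, in water or physiological saline, at ≤0.5 ml. Tumor size came from caliper length and width as w = ab²/2, measured at least twice weekly. Growth delay is the extra days taken to reach 1 g, compared with untreated controls.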

[26] = Antitumor activity against mouse early Lewis lung carcinoma allografted in BDF1 mouse assessed as time delay in tumor growth at 30 mg/kg, ip administered as single dose on 1 or 2 days post-tumor implantation; type: functional; settings: route intraperitoneal; outline: as §6

C[C@H]1CC[C@@H](NC(=O)N(CCCl)N=O)CC1
inhibition [1]: inactive
ILS [2]: <25%

CCCCCC(C)NC(=O)N(CCCl)N=O (centres undefined)
Activity [3]: inactive
Activity [4]: inactive
Activity [5]: inactive
inhibition [1]: inactive
ILS [2]: <25%

O=NN(CCF)C(=O)N[C@H]1CC[C@H](C(=O)O)CC1
ILS at 45 mg/kg [6]: 60%
Activity [7]: Active

CC(=O)O[C@H]1CC[C@H](NC(=O)N(CCF)N=O)CC1
inhibition [1]: inactive
ILS [2]: <25%

O=NN(CCCl)C(=O)NCCF
Activity [8]: inactive
inhibition [9]: inactive
ILS at 32 mg/kg [10]: 44%

O=NN(CCCl)C(=O)N[C@@H]1CCC[C@H](C(=O)O)C1 (relative stereo)
inhibition [1]: inactive
ILS [2]: <25%

C[C@H]1S(=O)(=O)C[C@@H](NC(=O)N(CCCl)N=O)CS1(=O)=O
Activity [8]: inactive
inhibition [9]: inactive
ILS at 32 mg/kg [10]: 10%
Activity [3]: inactive
Activity [4]: inactive
Ratio [11]: 0.6
inhibition [1]: inactive
Activity [7]: inactive
ILS [2]: >25%

C[C@H]1S(=O)(=O)C[C@H](NC(=O)N(CCCl)N=O)CS1(=O)=O
Activity [3]: inactive
Activity [4]: inactive
Ratio [11]: 0.4
inhibition [1]: inactive
ILS [2]: <25%

CC[C@H]1CC[C@H](NC(=O)N(CCF)N=O)CC1
inhibition [1]: inactive
ILS [2]: <25%

O=NN(CCF)C(=O)NC1CCSCC1
Activity [12]: inactive
ILS at 36 mg/kg [13]: 87%
inhibition [1]: inactive
Activity [7]: inactive
ILS [2]: >25%

O=NN(CCCl)C(=O)NC1CCS(=O)(=O)C1 (centres undefined)
inhibition [1]: inactive
ILS [2]: <25%

COC(=O)[C@H]1CC[C@H](NC(=O)N(CCCl)N=O)CC1
Activity [8]: inactive
Activity [14]: inactive
ILS at 21 mg/kg [15]: 113%
ILS at 32 mg/kg [10]: 86%
inhibition [1]: Active
Activity [7]: inactive

O=NN(CCCl)C(=O)NC1CC2CCC1C2 (centres undefined)
inhibition [1]: inactive
Activity [7]: inactive
ILS [2]: >25%

O=NN(CCCl)C(=O)NC1CCCC1
inhibition [1]: inactive
ILS [2]: <25%

CC(C)[C@H]1CC[C@H](NC(=O)N(CCF)N=O)CC1
inhibition [1]: inactive
ILS [2]: <25%

O=NN(CCF)C(=O)N[C@H]1CC[C@H](NC(=O)N(CCCl)N=O)CC1
inhibition [1]: inactive
ILS [2]: <25%

O=NN(CCCl)C(=O)N[C@H]1CC[C@@H](NC(=O)N(CCCl)N=O)CC1
inhibition [1]: inactive
ILS [2]: <25%

O=NN(CCCl)C(=O)N[C@H]1CC[C@H](O)CC1
ILS at 38 mg/kg [16]: 146%
ILS at 26 mg/kg [17]: 84%
Time [18]: 10.2 days
Time [19]: 3.3 days
Activity [20]: 10%
Ratio [11]: 0.4
inhibition [1]: inactive
ILS [2]: <25%

C[C@H]1CCC[C@@H](NC(=O)N(CCCl)N=O)C1 (relative stereo)
inhibition [1]: inactive
ILS [2]: <25%

O=NN(CCF)C(=O)N[C@H]1CC[C@@H](C(=O)O)CC1
inhibition [1]: inactive
ILS [2]: <25%

O=NN(CCCl)C(=O)NC1C=CCCC1 (centres undefined)
inhibition [1]: inactive
ILS [2]: <25%

O=NN(CCCl)C(=O)N[C@H]1CC[C@H](C(=O)O)CC1
ILS at 13 mg/kg [21]: 33%
ILS at 30 mg/kg [22]: 115%
Activity [23]: inactive
ILS at 30 mg/kg [24]: 67%
Time [25]: 7.6 days
Time [26]: 20 days
Activity [20]: >50%
Ratio [11]: 0.6
Activity [7]: Active

O=NN(CCCl)C(=O)NCCCl [CARMUSTINE]
Activity [8]: inactive
inhibition [9]: inactive
inhibition [1]: inactive
ILS [2]: <25%

CO[C@H]1CC[C@@H](NC(=O)N(CCCl)N=O)CC1
Activity [4]: inactive
